IDH1 mut inh = IDH1 R132H (human) inhibition; IDH1 R132H reductase, diaphorase/resazurin fluorescence, 60 min; 0.18% of 70,000 active; inhibition, % at 10 µM; in the data active = inhibition above about 34%; inconclusive = no clear call, values can overlap the other calls; inactive = below about 11%;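 also: 0% = DMSO and 100% = no enzyme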
Target sequence (O75874 whole entry R132H): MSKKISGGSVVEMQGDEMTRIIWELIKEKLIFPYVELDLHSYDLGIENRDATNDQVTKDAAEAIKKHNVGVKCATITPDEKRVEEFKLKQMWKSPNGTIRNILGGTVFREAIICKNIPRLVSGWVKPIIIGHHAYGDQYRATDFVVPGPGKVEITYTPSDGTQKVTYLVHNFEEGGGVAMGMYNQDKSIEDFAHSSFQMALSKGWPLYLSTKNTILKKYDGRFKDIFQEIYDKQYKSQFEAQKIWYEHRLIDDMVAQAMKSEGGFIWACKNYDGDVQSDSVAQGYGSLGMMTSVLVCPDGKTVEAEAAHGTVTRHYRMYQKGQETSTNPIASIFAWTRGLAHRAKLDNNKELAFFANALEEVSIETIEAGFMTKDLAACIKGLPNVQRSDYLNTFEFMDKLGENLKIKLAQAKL
T cruzi growth-1 = inhibitors of T. cruzi proliferation; T. cruzi beta-gal in NIH3T3, GalScreen luminescence, 90 h; inhibition, % at 8.34 µM; 5.9% of 77,000 active; AID 624255;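 active = mean inhibition above about 93%, with at least 55% of replicates each passing it, limit read from the data, passing the limit was not always enough; inconclusive = only one of those two conditions holds; inactive = neither condition holds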
GASC1 inh = inhibitors of human demethylase GASC-1 KDM4C. Q9H3R0. GST-KDM4C 2-372, H3K9me3 peptide, LANCE TR-FRET. inhibition, % at 12.5 µM. 0.15% of 96,000 active. AID 720574;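 active = mean replicate inhibition above about 25%, with at least 55% of replicates also reaching it, limit read from the data, passing the limit was not always enough; inconclusive = only one of those two conditions met; inactive = neither condition met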
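Material: GST-tagged GASC-1 (JMJD2C) catalytic fragment, aa 2-372. Input: enzyme final amount 10 nM. Medium: HEPES buffer, pH 7.5, plus ascorbate. Reagent: H3K9me3 peptide substrate, Fe(II), 2-oxoglutarate. Doses: single dose. Times: reaction 30 min RT, detection step 1 h RT. Measured by: LANCE TR-FRET. Evaluation: Fall in 671/618 emission ratio as inhibition.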
T cruzi growth-2 = blocks T. cruzi growth in NIH3T3 host cells. inhibition, % at 8.35 µM. AID 651739. shares compounds with T cruzi growth-1. 72% of 5,600 active. T. cruzi beta-gal in NIH3T3, GalScreen luminescence, 90 h;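 active = mean replicate inhibition above about 95% and at least 55% of replicates individually reaching it, limit read from the data; inconclusive = only one of the two criteria is met; inactive = neither criterion is met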
T cruzi growth-3 = inhibitors of T. cruzi proliferation. 21% of 5,600 active. T. cruzi beta-gal in NIH3T3, GalScreen luminescence, 90 h. shares compounds with T cruzi growth-1. inhibition, % at 2.09 µM;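 active = mean inhibition above about 95%, with at least 55% of replicates also reaching it, limit read from the data; inconclusive = meets just one of the two conditions; inactive = meets neither condition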;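 also: plate controls were neutral control median for no effect and positive control median for full effect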
3T3 cytotox = NIH/3T3 (mouse) viability loss. NIH/3T3 viability, CellTiter-Glo ATP luminescence, 90 h. AID 651742. 14% of 5,600 active. cytotoxicity (signal decrease), % at 8.35 µM. shares compounds with T cruzi growth-1;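 active = mean signal decrease across replicates above about 35% based on untreated-well scatter, with enough replicates individually passing, limit read from the data; inconclusive = no rule stated though some were filed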;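 also: 0% = median of neutral control wells and 100% = median of positive control wells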
NIH3T3 tox 2 = NIH/3T3 (mouse) viability loss. shares compounds with T cruzi growth-1. NIH/3T3 viability, CellTiter-Glo ATP luminescence, 90 h. inhibition, % at 24.9 µM. 56% of 5,600 active;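 active = mean loss of cell viability signal at or above a set limit, and enough replicates individually reaching it; inconclusive = meets only the mean limit or only the replicate share; inactive = meets neither condition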;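 also: 0% = median of neutral control wells and 100% = median of positive control wells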
An asterisk follows results filed as active; ? = inconclusive; / = no result shown. The entries come from a sample that favours hits as a whole.

SMILES	IDH1 mut inh	T cruzi growth-1	GASC1 inh	T cruzi growth-2	T cruzi growth-3	3T3 cytotox	NIH3T3 tox 2
Cc1ccc(NC(=O)CSc2nnc(C)n2-c2ccc(Cl)cc2)c(Br)c1	0	/	/	/	/	/	/
O=C(Nc1cccc(F)c1)N1CCCCN2[C@H](CO)[C@@H](c3ccc(C#Cc4ccccc4)cc3)[C@H]2C1	/	60	1	/	/	/	/
Cc1ccccc1S(=O)(=O)N1CC[C@@H]2[C@@H](CO)Nc3ccc(-c4cccc(F)c4)cc3[C@@H]21	/	98*	4	104*	112*	59*	106*
Cc1ccc(N(C(C)C(=O)Nc2cc(Cl)ccc2Oc2ccccc2)S(C)(=O)=O)cc1C (stereo unspecified)	0	/	/	/	/	/	/
O=C(CSC1CC(=O)N(c2ccccc2)C1=O)Nc1ccccc1F (stereo unspecified)	0	/	/	/	/	/	/
CCC(=O)NC[C@H]1N[C@H](CO)[C@@H]1c1ccc(-c2ccccc2F)cc1	/	/	-1	/	/	/	/
COc1ccc(CN(C)C[C@@H]2OCCCC[C@H](C)Oc3ccc(NC(=O)Nc4ccc5c(c4)OCO5)cc3C(=O)N([C@@H](C)CO)C[C@@H]2C)cc1	/	102*	-1	100*	91	68*	80*
C[C@@H]1CCCCO[C@H](CN(C)C(=O)c2ccncc2)[C@@H](C)CN([C@H](C)CO)C(=O)c2cc(NC(=O)CCCCCC(=O)Nc3ccccc3N)ccc2O1	17	7	1	/	/	/	/
C[C@@H]1CCCCO[C@H](CN(C)Cc2ccc3c(c2)OCO3)[C@@H](C)CN([C@@H](C)CO)C(=O)c2cc(NS(C)(=O)=O)ccc2O1	3	38	2	/	/	/	/
CCCNC(=O)N1[C@H](C#N)[C@H](c2ccc(-c3ccccc3F)cc2)[C@@H]1CO	/	91	/	/	/	/	/
COc1ccc(CN(C)C[C@H]2OCCCC[C@H](C)Oc3ccc(NS(=O)(=O)c4ccc(F)cc4)cc3C(=O)N([C@@H](C)CO)C[C@H]2C)cc1	/	103*	2	105*	66	26	103*
C[C@@H]1CN([C@H](C)CO)C(=O)Cc2cc(NC(=O)Nc3cccc4ccccc34)ccc2O[C@H]1CN(C)Cc1ccc(Oc2ccccc2)cc1	0	96*	-2	107*	80	9	12
C[C@H]1CN([C@@H](C)CO)S(=O)(=O)c2ccc(C#Cc3ccncc3)cc2O[C@H]1CN(C)S(=O)(=O)c1ccc(F)cc1	1	118*	-3	102*	67	?	11
C[C@@H]1CN([C@@H](C)CO)S(=O)(=O)c2ccc(C#Cc3ccccc3)cc2O[C@H]1CN(C)C(=O)Cc1ccccn1	-2	72	-4	/	/	/	/
C[C@@H]1CN([C@H](C)CO)S(=O)(=O)c2ccc(C#Cc3ccccn3)cc2O[C@H]1CN(C)Cc1cccc(F)c1	1	121*	-11	103*	86	?	81*
C[C@@H]1CN([C@@H](C)CO)C(=O)c2cc(NS(=O)(=O)c3ccc(F)cc3)ccc2O[C@H]1CN(C)Cc1ccc(Cl)c(Cl)c1	1	?	0	105*	53	30	104*
CC(C)C#Cc1ccc2c(c1)O[C@@H](CN(C)Cc1ccccc1)[C@H](C)CN([C@H](C)CO)S2(=O)=O	0	93	1	/	/	/	/
CCC(SC1=NCCS1)C(=O)Nc1ccc(NC(C)=O)cc1 (stereo unspecified)	1	/	/	/	/	/	/
CNC(=O)C[C@@H]1CC[C@H]2[C@@H](COC[C@@H](O)CN2Cc2ccccc2F)O1	/	/	-1	/	/	/	/
CCc1ccccc1NC(=O)Cn1nc([N+](=O)[O-])cc1C	0	/	/	/	/	/	/
C[C@@H]1CCCCO[C@H](CN(C)Cc2ccc3c(c2)OCO3)[C@H](C)CN([C@H](C)CO)C(=O)c2cc(NC(=O)NC3CCCCC3)ccc2O1	/	107*	-1	108*	91	3	104*
CC(C)C#Cc1ccc2c(c1)O[C@@H](CN(C)Cc1ccncc1)[C@@H](C)CN([C@H](C)CO)S2(=O)=O	-1	107*	-2	94	85	17	?
Cc1ccc(S(=O)(=O)N(C)C[C@@H]2OCCCC[C@H](C)Oc3ccc(NS(=O)(=O)c4ccc(F)cc4)cc3C(=O)N([C@@H](C)CO)C[C@@H]2C)cc1	-3	113	-2	/	/	/	/
CCCNC(=O)N(C)C[C@H]1Oc2ncc(/C=C/c3ccccc3)cc2C(=O)N([C@H](C)CO)C[C@@H]1C	0	93	-1	/	/	/	/
OC[C@H]1[C@H](c2ccc(C#CC3(O)CCCC3)cc2)[C@@H]2CN(Cc3ccncc3)CCCCN12	/	6	4	/	/	/	/
SMILES	IDH1 mut inh	T cruzi growth-1	GASC1 inh	T cruzi growth-2	T cruzi growth-3	3T3 cytotox	NIH3T3 tox 2
O=C(CN1CCOCC1)N1CCCCN2[C@H](CO)[C@H](c3ccc(-c4ccccc4)cc3)[C@H]2C1	/	70	3	/	/	/	/
COc1ccccc1NC(=O)CSC1=NCCS1	-1	/	/	/	/	/	/
Cc1ccccc1-c1ccc2c(c1)O[C@H](CN(C)C(=O)Nc1ccccc1)[C@H](C)CN([C@H](C)CO)S2(=O)=O	-3	73	-4	/	/	/	/
O=C(Cn1c(-c2ccccn2)nc2ccccc21)NCc1ccccc1	0	/	/	/	/	/	/
Cc1noc(C)c1S(=O)(=O)N(C)C[C@@H]1OCCCC[C@@H](C)Oc2ccc(NC(=O)Nc3ccc4c(c3)OCO4)cc2C(=O)N([C@@H](C)CO)C[C@@H]1C	/	58	1	/	/	/	/
COC(=O)c1c(NC(=O)Cn2ccc([N+](=O)[O-])n2)sc2c1CCCC2	0	/	/	/	/	/	/
COc1cccc(-c2ccc3c(c2)O[C@@H](CN(C)Cc2cccnc2)[C@H](C)CN([C@H](C)CO)S3(=O)=O)c1	10	112*	4	?	92	56*	104*
Cc1cccc(S(=O)(=O)N2CCCCN3[C@H](CO)[C@@H](c4ccc(C#CC5CC5)cc4)[C@H]3C2)c1	/	94	-1	/	/	/	/
C[C@@H]1CCCCO[C@H](CN(C)S(=O)(=O)c2ccccc2)[C@@H](C)CN([C@H](C)CO)C(=O)c2cc(NS(=O)(=O)c3ccc(F)cc3)ccc2O1	0	14	-1	/	/	/	/
O=C(CN1CCOCC1)N1CCCCN2[C@H](C1)[C@@H](c1ccc(C#Cc3ccccc3F)cc1)[C@@H]2CO	/	84	-1	/	/	/	/
COc1c(Cl)ccc(Cl)c1C(=O)Nc1ccc(S(=O)(=O)Nc2cc(C)nc(C)n2)cc1	1	/	/	/	/	/	/
Cc1ccc(S(=O)(=O)N(C)C[C@@H]2OCCCC[C@H](C)Oc3ccc(NC(=O)Nc4ccccc4)cc3C(=O)N([C@H](C)CO)C[C@@H]2C)cc1	/	106*	6	106*	72	2	0
CO[C@H]1CN(C)C(=O)c2cc(NC(=O)c3cccc(F)c3)ccc2OC[C@@H](C)N(C(C)=O)C[C@@H]1C	0	9	1	/	/	/	/
C[C@@H]1CCCCO[C@H](CN(C)CC2CCCCC2)[C@H](C)CN([C@@H](C)CO)C(=O)c2cc(NC(=O)Nc3ccccc3)ccc2O1	/	92	-1	/	/	/	/
Cc1ccc(S(=O)(=O)N(C)C[C@H]2OCCCC[C@H](C)Oc3ccc(NS(=O)(=O)c4cccs4)cc3C(=O)N([C@@H](C)CO)C[C@H]2C)cc1	/	58	1	/	/	/	/
N#C[C@H]1N[C@H](CO)[C@H]1c1ccc(C#Cc2ccccc2F)cc1	/	84	-1	/	/	/	/

Compound activity from PubChem.
